The values below come from ChEMBL document CHEMBL1138117, “Hybrid antibacterials. DNA polymerase-topoisomerase inhibitors” (J Med Chem, 2006).

SMILES strings stand for the structures. In brackets after ≈: the same amount, converted by molar mass.

Experiment [1] has as its system Mus musculus. The experiment in a line: Effect on survival of mice infected with Enterococcus faecalis 29212 at 75 mg/kg, 15 min post injection. The format is functional, Swiss Webster. The method in brief:
(§1)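 Male Swiss-Webster mice were infected ip with the organism grown in brain-heart infusion broth at 37 °C to log phase and washed. It was given in 0.5 mL broth with 5% mucin; CFU were estimated from OD600. Groups of 5 or 10 received iv tail-vein doses in DCP vehicle at 5 mL/kg. Survivors were counted at 72 h.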

Experiment [2] deals with Mus musculus. Description: Effect on survival of mice infected with methicillin resistant Staphylococcus aureus 1094 at 75 mg/kg twice at 15 and 135 min post injection. The format is functional, Swiss Webster. The method in brief:
(§2)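 Male Swiss-Webster mice were infected ip with 1×10⁷ CFU of log-phase MRSA 1094, grown in brain-heart infusion broth and given in 0.5 mL broth with 5% mucin. Doses in DCP vehicle were given iv by tail vein at 5 mL/kg. Survivors per treated group were counted at 72 h post-infection.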

For experiment [3], the system named is Mus musculus. The experiment in a line: Effect on survival of mice infected with Enterococcus faecalis 29212 at 25 mg/kg, 15 min post injection. Format: functional, Swiss Webster. In outline: as §1
Experiment [4] deals with Mus musculus. Description: Effect on survival of mice infected with Enterococcus faecalis 29212 at 50 mg/kg, 15 min post injection. Format: functional, Swiss Webster. The method in brief:
as §1

The test system of experiment [5] is Mus musculus. The experiment in a line: Effect on survival of mice infected with methicillin resistant Staphylococcus aureus 1094 at 50 mg/kg twice at 15 and 135 min post injection. The format is functional, Swiss Webster. The method in brief: as §2
For experiment [6], the system named is Mus musculus. The experiment in a line: Effect on survival of mice after ip infection with Staphylococcus aureus Smith. Format: functional. In outline: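 Male Swiss-Webster mice (20–24 g) were given 10⁸ CFU of log-phase S. aureus Smith ip, grown in LB at 37 °C and washed in cold broth. A single iv tail-vein dose was given in DCP vehicle (10% DMA, 10% Cremophor EL in PBS, pH 9.5; 5 mL/kg) 15 min post-infection. Survival was scored at 72 h and ED50 derived.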

For experiment [7], the system named is Staphylococcus aureus. Description: Antibacterial activity against methicillin resistant Staphylococcus aureus MRSA 1094. The format is functional.
Experiment [8] relates to Enterococcus faecalis. Description: Antibacterial activity against Enterococcus faecalis 29212. The format is functional.
The test system of experiment [9] is Mus musculus. Description: Effect on survival of mice after ip infection with Vancomycin resistant Enterococcus faecium VRE 700802 at 75 mg/kg twice at 15 and 195 min post injection. The format is functional, Swiss Webster. The settings on record: route intraperitoneal. In outline: as §1
Experiment [10] has as its system DNA gyrase (Bacillus subtilis). The experiment in a line: Inhibition of Bacillus subtilis gyrase activity.
Experiment [11] has as its system Mus musculus. The experiment in a line: Effect on survival of mice infected with Enterococcus faecalis 29212 at 25 mg/kg twice at 15 and 135 min post injection. The format is functional, Swiss Webster. In outline: as §1
For experiment [12], the system named is Mus musculus. Description: Effect on survival of mice infected with methicillin resistant Staphylococcus aureus 1094 at 25 mg/kg twice at 15 and 135 min post injection. The format is functional, Swiss Webster. The method in brief:
as §2

In experiment [13] the test system is Mus musculus. Description: Effect on survival of mice infected with Enterococcus faecalis 29212 at 50 mg/kg twice at 15 and 135 min post injection. Format: functional, Swiss Webster. In outline:
as §1

In experiment [14] the test system is Mus musculus. The experiment in a line: Effect on survival of mice after ip infection with Vancomycin resistant Enterococcus faecium VRE 700802 at 50 mg/kg twice at 15 and 135 min post injection. The format is functional, Swiss Webster. In outline:
as §1

The test system of experiment [15] is Escherichia coli. The experiment in a line: Antibacterial activity against Escherichia coli J53. The format is functional.
The subject of experiment [16] is Mus musculus. Description: Effect on survival of mice after ip infection with Vancomycin resistant Enterococcus faecium VRE 700802 at 50 mg/kg twice at 15 and 195 min post injection. The format is functional, Swiss Webster. The settings on record: route intraperitoneal.
Experiment [17] relates to Enterococcus faecium. Description: Antibacterial activity against Vancomycin resistant Enterococcus faecium VRE 700802. The format is functional.
In experiment [18] the test system is Mus musculus. Description: Effect on survival of mice after ip infection with Vancomycin resistant Enterococcus faecium VRE 700802 at 75 mg/kg twice at 15 and 135 min post injection. Format: functional, Swiss Webster. As to conditions: route intraperitoneal.
Experiment [19] deals with Mus musculus. The experiment in a line: Effect on survival of mice after ip infection with Vancomycin resistant Enterococcus faecium VRE 700802 at 100 mg/kg, 15 min post injection. The settings on record: route intraperitoneal. The format is functional, Swiss Webster. In outline:
as §1

For experiment [20], the system named is Enterococcus faecium. Description: Antibacterial activity against Enterococcus faecium 19434. Format: functional.

Usually ED50 stands for the dose at which the effect has come halfway, by size or by number of responders. Low values mean greater potency, high ones weaker potency. A word on the MIC: it is the lowest concentration that inhibits growth of the organism. High values mean a need for much substance, low ones inhibition by little substance. One may read the IC50 as the concentration that inhibits the measured activity by half. Read a low IC50 as inhibition by little substance.

`CCc1cc(Nc2cc(=O)n(CCCCN3CCN(c4c(F)cc5c(=O)c(C(=O)O)cn(C6CC6)c5c4F)CC3C)c(=O)[nH]2)ccc1C` (stereo not given): the Activity is listed as 80% in experiment [1]; 55% in experiment [2]; 13% in experiment [3]; 40% in [4]; 0% in experiment [5]; 45% in experiment [9]. The Activity in experiment [11] came out at 40%; in experiment [12] it was 5%; in experiment [13] it was 80%; in experiment [14], 10%; in experiment [16] it was 0%; in experiment [18] it was 0%. This compound also displayed an Activity in experiment [19] of 10%. The compound further gave an ED50 in experiment [6] of 15 mg/kg. For the same compound, the MIC in experiment [7] is 1.25 µg/mL (≈ 1.89 µM); in [8], 1.25 µg/mL (≈ 1.89 µM); in experiment [15], 5 µg/mL (≈ 7.54 µM); in [17] it was 0.625 µg/mL (≈ 0.943 µM); in experiment [20], 1.25 µg/mL (≈ 1.89 µM). In [10], this compound yielded an IC50 of 21.7 µg/mL (≈ 32.7 µM).
